Test results published in PMC4415995 (Advances in Therapy, 2015).
Marks after values point to notes of the source that are not given here.

Test system: Japanese patients with T2DM
Test: Plasma glucose concentrations, 7-day once-daily dosing
Assay type: in vivo, human
Outline: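 Plasma glucose was measured by a glucose dehydrogenase enzymatic UV method. Sampling was pre-breakfast/pre-dose and 0.5–24 h after breakfast on Day −1, after dosing on Days 1 and 7, and pre-breakfast on Days 11 and 14. Standardized ~600 kcal meals were given, with lunch and dinner at 4 and 12 h. AUC, Cmax and tmax were non-compartmental. MPG was the mean of the 0, 2, 4, 6, 12, 14 and 16 h values. LS mean difference vs placebo with 95% CI.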

CCOc1ccc(Cc2cc([C@@H]3S[C@H](CO)[C@@H](O)[C@H](O)[C@H]3O)c(OC)cc2C)cc1 [Luseogliflozin, (1S)-1,5-anhydro-1-[5-(4-ethoxybenzyl)-2-methoxy-4-methylphenyl]-1-thio-D-glucitol]
FPG (24 h after dose) (2.5 mg OD, Day 1): 141 ± 23 mg/dL | FPG (24 h after dose) LS mean difference vs placebo (95% CI) (2.5 mg OD, Day 1): −23.0 (−31.6, −14.4)* mg/dL | MPG0–16h (2.5 mg OD, Day 1): 210 ± 35.7 mg/dL | MPG0–16h LS mean difference vs placebo (95% CI) (2.5 mg OD, Day 1): −23.8 (−33.7, −13.9)* mg/dL | Plasma glucose AUC0–4h (after breakfast) (2.5 mg OD, Day 1): 868 ± 166 mg·h/dL | Plasma glucose AUC0–4h (after breakfast) LS mean difference vs placebo (95% CI) (2.5 mg OD, Day 1): −106 (−159, −53.6)* mg h/dL | Plasma glucose AUC4–8h (after lunch) (2.5 mg OD, Day 1): 879 ± 176 mg·h/dL | Plasma glucose AUC4–8h (after lunch) LS mean difference vs placebo (95% CI) (2.5 mg OD, Day 1): −147 (−224, −69.0)* mg h/dL | Plasma glucose AUC12–16h (after dinner) (2.5 mg OD, Day 1): 944 ± 123 mg·h/dL | Plasma glucose AUC12–16h (after dinner) LS mean difference vs placebo (95% CI) (2.5 mg OD, Day 1): −71.1 (−123, −19.2)* mg h/dL | Plasma glucose C max0–4h (after breakfast) (2.5 mg OD, Day 1): 254 ± 48.7 mg/dL | Plasma glucose C max4–8h (after lunch) (2.5 mg OD, Day 1): 250 ± 54.5 mg/dL | Plasma glucose C max4–8h (after lunch) LS mean difference vs placebo (95% CI) (2.5 mg OD, Day 1): −43.5 (−67.2, −19.7)* mg/dL | Plasma glucose C max12–16h (after dinner) (2.5 mg OD, Day 1): 279 ± 40.2 mg/dL | Plasma glucose C max12–16h (after dinner) LS mean difference vs placebo (95% CI) (2.5 mg OD, Day 1): −26.1 (−44.6, −7.60)* mg/dL | FPG (24 h after dose) (2.5 mg OD, Day 7): 122 ± 14 mg/dL | FPG (24 h after dose) LS mean difference vs placebo (95% CI) (2.5 mg OD, Day 7): −41.3 (−53.5, −29.0)* mg/dL | MPG0–16h (2.5 mg OD, Day 7): 181 ± 21.2 mg/dL | MPG0–16h LS mean difference vs placebo (95% CI) (2.5 mg OD, Day 7): −50.1 (−66.7, −33.4)* mg/dL | Plasma glucose AUC0–4h (after breakfast) (2.5 mg OD, Day 7): 738 ± 102 mg·h/dL | Plasma glucose AUC0–4h (after breakfast) LS mean difference vs placebo (95% CI) (2.5 mg OD, Day 7): −221 (−297, −145)* mg h/dL | Plasma glucose AUC4–8h (after lunch) (2.5 mg OD, Day 7): 802 ± 127 mg·h/dL | Plasma glucose AUC4–8h (after lunch) LS mean difference vs placebo (95% CI) (2.5 mg OD, Day 7): −250 (−348, −152)* mg h/dL | Plasma glucose AUC12–16h (after dinner) (2.5 mg OD, Day 7): 828 ± 63.2 mg·h/dL | Plasma glucose AUC12–16h (after dinner) LS mean difference vs placebo (95% CI) (2.5 mg OD, Day 7): −149 (−224, −73.6)* mg h/dL | Plasma glucose C max0–4h (after breakfast) (2.5 mg OD, Day 7): 219 ± 26.3 mg/dL | Plasma glucose C max4–8h (after lunch) (2.5 mg OD, Day 7): 230 ± 30.0 mg/dL | Plasma glucose C max4–8h (after lunch) LS mean difference vs placebo (95% CI) (2.5 mg OD, Day 7): −65.6 (−94.0, −37.1)* mg/dL | Plasma glucose C max12–16h (after dinner) (2.5 mg OD, Day 7): 250 ± 23.3 mg/dL | Plasma glucose C max12–16h (after dinner) LS mean difference vs placebo (95% CI) (2.5 mg OD, Day 7): −36.2 (−61.2, −11.3)* mg/dL | FPG (24 h after dose) (5 mg OD, Day 1): 132 ± 12 mg/dL | FPG (24 h after dose) LS mean difference vs placebo (95% CI) (5 mg OD, Day 1): −20.8 (−29.5, −12.1)* mg/dL | MPG0–16h (5 mg OD, Day 1): 173 ± 26.7 mg/dL | MPG0–16h LS mean difference vs placebo (95% CI) (5 mg OD, Day 1): −27.4 (−37.4, −17.4)* mg/dL | Plasma glucose AUC0–4h (after breakfast) (5 mg OD, Day 1): 752 ± 87.6 mg·h/dL | Plasma glucose AUC0–4h (after breakfast) LS mean difference vs placebo (95% CI) (5 mg OD, Day 1): −100 (−154, −46.5)* mg h/dL | Plasma glucose AUC4–8h (after lunch) (5 mg OD, Day 1): 710 ± 120 mg·h/dL | Plasma glucose AUC4–8h (after lunch) LS mean difference vs placebo (95% CI) (5 mg OD, Day 1): −104 (−183, −25.1)* mg h/dL | Plasma glucose AUC12–16h (after dinner) (5 mg OD, Day 1): 766 ± 118 mg·h/dL | Plasma glucose AUC12–16h (after dinner) LS mean difference vs placebo (95% CI) (5 mg OD, Day 1): −133 (−184, −81.7)* mg h/dL | Plasma glucose C max0–4h (after breakfast) (5 mg OD, Day 1): 231 ± 16.6 mg/dL | Plasma glucose C max4–8h (after lunch) (5 mg OD, Day 1): 207 ± 33.1 mg/dL | Plasma glucose C max4–8h (after lunch) LS mean difference vs placebo (95% CI) (5 mg OD, Day 1): −32.4 (−56.5, −8.28)* mg/dL | Plasma glucose C max12–16h (after dinner) (5 mg OD, Day 1): 225 ± 33.2 mg/dL | Plasma glucose C max12–16h (after dinner) LS mean difference vs placebo (95% CI) (5 mg OD, Day 1): −41.8 (−60.2, −23.5)* mg/dL | FPG (24 h after dose) (5 mg OD, Day 7): 126 ± 13 mg/dL | FPG (24 h after dose) LS mean difference vs placebo (95% CI) (5 mg OD, Day 7): −30.6 (−43.1, −18.1)* mg/dL | MPG0–16h (5 mg OD, Day 7): 168 ± 27.8 mg/dL | MPG0–16h LS mean difference vs placebo (95% CI) (5 mg OD, Day 7): −38.9 (−55.7, −22.1)* mg/dL | Plasma glucose AUC0–4h (after breakfast) (5 mg OD, Day 7): 708 ± 87.5 mg·h/dL | Plasma glucose AUC0–4h (after breakfast) LS mean difference vs placebo (95% CI) (5 mg OD, Day 7): −162 (−239, −84.9)* mg h/dL | Plasma glucose AUC4–8h (after lunch) (5 mg OD, Day 7): 710 ± 105 mg·h/dL | Plasma glucose AUC4–8h (after lunch) LS mean difference vs placebo (95% CI) (5 mg OD, Day 7): −184 (−284, −84.3)* mg h/dL | Plasma glucose AUC12–16h (after dinner) (5 mg OD, Day 7): 755 ± 137 mg·h/dL | Plasma glucose AUC12–16h (after dinner) LS mean difference vs placebo (95% CI) (5 mg OD, Day 7): −131 (−205, −57.5)* mg h/dL | Plasma glucose C max0–4h (after breakfast) (5 mg OD, Day 7): 222 ± 19.4 mg/dL | Plasma glucose C max4–8h (after lunch) (5 mg OD, Day 7): 211 ± 35.1 mg/dL | Plasma glucose C max4–8h (after lunch) LS mean difference vs placebo (95% CI) (5 mg OD, Day 7): −41.0 (−69.8, −12.1)* mg/dL | Plasma glucose C max12–16h (after dinner) (5 mg OD, Day 7): 223 ± 38.8 mg/dL | Plasma glucose C max12–16h (after dinner) LS mean difference vs placebo (95% CI) (5 mg OD, Day 7): −33.7 (−58.4, −9.02)* mg/dL
